Test results reported in ChEMBL document CHEMBL1125589, “Verapamil analogues with restricted molecular flexibility” (1991).

Columns and labels:
[1] = species: Cavia porcellus; test: Compound was tested in vitro for chronotropic activity on isolated atria preparations of guinea pig.; format: functional
[2] = species: Cavia porcellus; test: Percent inhibition of [Ca2+] induced contraction on K+ depolarized guinea pig aortic strips at […] concentration; format: functional, Aorta
Summary of the method: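 Guinea pig aortic strips were depolarized with K+, and contraction was induced with Ca2+. Percent inhibition of that contraction was measured with the test agent at 5·10^-4 M. Results are given as means ± SEM, n = 5-6.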

[3] = species: Cavia porcellus; test: Compound was tested in vitro for ionotropic activity on isolated atria preparations of guinea pig.; format: functional
[4] = species: Cavia porcellus; test: Compound was tested in vitro for ionotropic activity on isolated atria preparations of guinea pig at 10E-6 M concentration; format: functional
[5] = species: Cavia porcellus; test: Compound was tested in vitro for chronotropic activity on isolated atria preparations of guinea pig at 10E-6 M concentration; format: functional
Summary of the method: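 Chronotropic effect was measured on spontaneously beating isolated guinea pig right atria, with the test agent at 10^-6 M.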

Structure (SMILES)	Negative chronotropic activity [1] [%]	Ca2+ antagonistic activity [2] [%]	Negative ionotropic activity [3] [%]	Negative ionotropic activity [4] [%]	Negative chronotropic activity [5] [%]
COc1ccc(CCN(C)[C@H]2CC[C@](C#N)(c3ccc(OC)c(OC)c3)CC2)cc1OC	65	59	52	–	–
COc1ccc(CCN(C)[C@H]2CC[C@@](C#N)(c3ccc(OC)c(OC)c3)CC2)cc1OC	67	66	56	–	–
COc1ccc(CCN(C)CCCC(C#N)(c2ccc(OC)c(OC)c2)C(C)C)cc1OC (centres undefined) [VERAPAMIL]	–	79	–	60	94
